Measured values from article PMC9393086 (Thrombosis and Haemostasis, 2022).
One block for each compound: values may come before it.

Assays:
mouse washed platelets = assay: Mouse platelet aggregation; format: cell-based; details: katacine 10 µM; 2x10^8 platelets/mL
[1] = target: podoplanin–CLEC-2 interaction (Homo sapiens, UniProt Q9P126); assay: ALPHA screen podoplanin–CLEC-2 interaction assay; format: binding
Outline: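 Biotinylated human podoplanin–rabbit Fc (50 nM) plus human CLEC-2 extracellular domain (Ser55–Pro229)–6xHis (250 nM), both expressed in HEK293T and purified, incubated with test compound (vehicle 0.1% v/v DMSO) 30 min at 4°C. Then 40 µg/mL streptavidin donor beads, 30 min at RT in the dark, then 40 µg/mL nickel acceptor beads, 60 min at RT in the dark. ALPHA signal read; false positives excluded by TruHits counter-screen; IC50 from concentration series.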

FcR γ-chain = FcR γ-chain phosphorylation, western blot of whole cell lysate; format: cell-based, human; details: katacine 10 µM, CRP 3 µg/mL
washed human platelets = assay: Light transmission platelet aggregation; format: cell-based; details: for effect on platelet aggregation induced by 10 µM katacine: pretreatment 5 min, PRT-060318 1 µM, PP2 20 µM
Outline: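 Platelets came from citrated blood of healthy donors free of antiplatelet drugs for 14 days. They were washed from PRP with 0.2 µg/mL prostacyclin, resuspended in modified Tyrode's buffer pH 7.3 and rested 30 min at RT. Platelets (2 × 10^8/mL) were stirred at 1,200 rpm at 37°C and stimulated with test compound (1–30 µM). Pretreatment was 5 min at 37°C with PP2 20 µM, PRT-060318 1 µM, AYP1 10 µg/mL or 0.1% DMSO. Read-out was light transmission; three independent experiments, mean + SD.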

mouse platelet lysates = assay: Protein tyrosine phosphorylation in mouse platelet lysates; format: cell-based; details: katacine 10 µM; 4x10^8 platelets/mL
LAT Y200 = assay: Phospho-specific immunoblot of platelet lysates, LAT; format: cell-based, human; details: katacine 10 µM, rhodocytin 100 nM; 5 min; 9 µM eptifibatide
Syk Y525/526 = assay: Phospho-specific immunoblot of platelet lysates, Syk; format: cell-based, human; details: katacine 10 µM, rhodocytin 100 nM; 5 min; 9 µM eptifibatide
CLEC-2 = assay: Immunoprecipitation of CLEC-2 and 4G10 western blot; format: cell-based, human; details: katacine 10 µM, rhodocytin 100 nM
Outline: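 Platelets (4 × 10^8/mL, 9 µM eptifibatide) were stimulated 5 min at 37°C, stirring at 1,200 rpm, with test compound, rhodocytin or vehicle. Lysis was in NP-40 buffer with protease inhibitors and orthovanadate, pH 7.5. Lysates were precleared on Sepharose, then incubated 30 min with 2 µg anti-CLEC-2 antibody AYP1 and captured for 60 min. Immunoprecipitates were blotted with 4G10; signal was expressed as fold over vehicle.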

Sequence of podoplanin–CLEC-2 interaction (Q9P126 55-229): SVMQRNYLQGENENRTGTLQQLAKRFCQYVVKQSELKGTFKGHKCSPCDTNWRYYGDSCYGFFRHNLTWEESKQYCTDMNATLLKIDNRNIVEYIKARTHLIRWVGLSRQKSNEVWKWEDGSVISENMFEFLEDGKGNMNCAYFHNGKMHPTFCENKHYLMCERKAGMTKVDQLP

- IC50 [1]: 2700 nM
SMILES: Oc1cc(O)c2c(c1)O[C@H](c1cc(O)c(O)c(O)c1)[C@H](O)[C@H]2c1c(O)cc(O)c2c1O[C@H](c1cc(O)c(O)c(O)c1)[C@H](O)[C@H]2c1c(O)cc(O)c2c1O[C@H](c1cc(O)c(O)c(O)c1)[C@H](O)C2 [katacine, Katacine]
- platelet aggregation in mouse platelets (mouse washed platelets): did not observe platelet aggregation
- phosphorylation of FcR γ-chain (FcR γ-chain): did not stimulate an increase
- platelet aggregation, concentration–response (washed human platelets; at 5 μM and below): no response
- platelet aggregation, concentration–response (washed human platelets; at 10 and 30 μM): maximal aggregation
- platelet aggregation (washed human platelets; katacine 10 µM, washed platelets 2 × 10^8/mL): 77.7 ± 9%
- protein tyrosine phosphorylation in mouse platelets (mouse platelet lysates): did not observe
- increase in phosphorylation of LAT Y200 relative to vehicle (LAT Y200): 18.8 ± 5.9 fold
- increase in phosphorylation of Syk Y525/526 relative to vehicle (Syk Y525/526): 4.5 ± 0.9 fold
- increase in phosphorylation levels of CLEC-2 relative to vehicle (CLEC-2): 6.6 ± 4.6 fold

SMILES: CC(C)(C)n1nc(-c2ccc(Cl)cc2)c2c(N)ncnc21 [PP2, reference compound]
- effect on platelet aggregation induced by 10 µM katacine (washed human platelets): completely blocked

SMILES: Cc1cccc(Nc2nc(N[C@@H]3CCCC[C@@H]3N)ncc2C(N)=O)c1 [PRT-060318, reference compound]
- effect on platelet aggregation induced by 10 µM katacine (washed human platelets): completely blocked

- IC50 [1]: 1300 nM
SMILES: O=C(O)c1cc(O)c2c(c1)[C@H]([C@H]1c3cc(C(=O)O)cc(O)c3C(=O)c3c(O[C@@H]4O[C@H](CO)[C@@H](O)[C@H](O)[C@H]4O)cccc31)c1cccc(O[C@@H]3O[C@H](CO)[C@@H](O)[C@H](O)[C@H]3O)c1C2=O [sennoside A, Sennoside A]
- effect on platelet aggregation (washed human platelets; 10 and 30 µM, data not shown): no effect
- effect on the platelet aggregation response to rhodocytin (washed human platelets; 10 and 30 µM, rhodocytin 100 nM, data not shown): no effect
